Experimental data as given in ChEMBL document CHEMBL1828513, “Overcoming human P-glycoprotein-dependent multidrug resistance with novel dihydro-β-agarofuran sesquiterpenes” (Eur J Med Chem, 2011).

Key:
[1] = target: T1, ATP-dependent translocase ABCB1 (Homo sapiens, UniProt P08183); test: Inhibition of human MDR1 expressed in mouse NIH-3T3 cells assessed as daunomycin efflux after 30 mins by flow cytometry; type: cell-based, NIH3T3
In short: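 MDR1-G185-transfected NIH-3T3 cells in log phase were seeded 24 h beforehand at 10^5 cells/well. They were incubated 30 min at 37 °C in DMEM + 10% iFBS with 2 µM daunomycin and varied sesquiterpene concentrations, washed in ice-cold PBS, trypsinized, and read for single-cell fluorescence by flow cytometry.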

[2] = target: T2, MDR1 (ABCB1, P-glycoprotein) (Homo sapiens, UniProt P08183); test: (§1) Inhibition of human MDR1 expressed in mouse NIH-3T3 cells assessed as daunomycin efflux at 10 uM after 30 mins by flow cytometry; type: cell-based, NIH3T3; details: mouse NIH-3T3 cells expressing human MDR1, probe daunomycin
T2 sequence (P08183 whole entry): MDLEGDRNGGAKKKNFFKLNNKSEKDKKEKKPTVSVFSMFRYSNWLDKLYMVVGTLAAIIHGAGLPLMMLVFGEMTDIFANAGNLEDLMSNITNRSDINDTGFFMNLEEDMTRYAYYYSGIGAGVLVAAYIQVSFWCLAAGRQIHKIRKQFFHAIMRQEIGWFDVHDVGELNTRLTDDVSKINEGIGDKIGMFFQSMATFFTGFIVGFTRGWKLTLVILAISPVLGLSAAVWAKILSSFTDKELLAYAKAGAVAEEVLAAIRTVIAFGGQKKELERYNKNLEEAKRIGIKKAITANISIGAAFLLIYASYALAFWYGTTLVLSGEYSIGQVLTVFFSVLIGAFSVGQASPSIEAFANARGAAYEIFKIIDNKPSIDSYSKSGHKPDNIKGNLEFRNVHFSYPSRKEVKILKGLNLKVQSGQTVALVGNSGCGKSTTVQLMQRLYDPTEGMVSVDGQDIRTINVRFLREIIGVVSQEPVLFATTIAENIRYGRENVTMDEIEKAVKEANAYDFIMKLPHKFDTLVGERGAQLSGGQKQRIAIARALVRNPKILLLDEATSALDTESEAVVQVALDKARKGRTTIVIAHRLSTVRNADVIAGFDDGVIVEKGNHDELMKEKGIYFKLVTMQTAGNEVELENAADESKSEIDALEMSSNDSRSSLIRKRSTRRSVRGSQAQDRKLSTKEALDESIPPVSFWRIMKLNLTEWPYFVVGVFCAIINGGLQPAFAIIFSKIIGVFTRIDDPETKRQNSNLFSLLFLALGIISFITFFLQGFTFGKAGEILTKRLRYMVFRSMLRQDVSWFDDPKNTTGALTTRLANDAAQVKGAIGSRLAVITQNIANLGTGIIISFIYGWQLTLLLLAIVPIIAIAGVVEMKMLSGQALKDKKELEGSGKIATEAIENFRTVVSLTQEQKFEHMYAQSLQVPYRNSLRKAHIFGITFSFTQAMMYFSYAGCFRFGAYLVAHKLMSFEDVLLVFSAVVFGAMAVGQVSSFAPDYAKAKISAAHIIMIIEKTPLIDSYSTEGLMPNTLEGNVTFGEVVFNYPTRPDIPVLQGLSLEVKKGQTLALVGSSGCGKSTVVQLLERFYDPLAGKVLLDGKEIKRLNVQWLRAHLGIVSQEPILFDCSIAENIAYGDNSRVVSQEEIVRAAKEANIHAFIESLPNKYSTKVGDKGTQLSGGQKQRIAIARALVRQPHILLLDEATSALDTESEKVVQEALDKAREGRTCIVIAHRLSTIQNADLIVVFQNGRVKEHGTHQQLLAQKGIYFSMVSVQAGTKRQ

[3] = Intrinsic toxicity in wild type mouse NIH/3T3 cells assessed as cell growth at 10 uM relative to control; type: cell-based, NIH3T3; details: wild type NIH/3T3 cells, read-out: Activity
In short: (§2)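 Parental NIH-3T3 and MDR1-G185-transfected cells were cultured in DMEM with 10% heat-inactivated FBS, 2 mM L-glutamine and penicillin/streptomycin. Cells were exposed to 10 µM compound. Growth is reported as percent of untreated control. Mean ± S.D. of three independent experiments in triplicate.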

[4] = Intrinsic toxicity in mouse NIH/3T3 cells expressing human MDR1 assessed as cell growth at 10 uM relative to control; type: ADME, cell-based, NIH3T3; details: read-out: Activity; in short: as §2
[5] = target: T2, MDR1 (ABCB1, P-glycoprotein); test: Inhibition of human MDR1 expressed in mouse NIH-3T3 cells assessed as daunomycin efflux at 10 uM after 30 mins by flow cytometry relative to control; type: cell-based, NIH3T3; details: mouse NIH-3T3 cells expressing human MDR1, probe daunomycin, read-out: Imax
In short: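 Transfected MDR1-G185 NIH-3T3 cells were seeded 24 h prior at 10^5 cells/well. They were co-incubated 30 min at 37 °C in DMEM + 10% iFBS with 2 µM daunomycin and 10 µM sesquiterpene, then washed in ice-cold PBS, trypsinized and read by flow cytometry. Retention is expressed relative to 5 mM ortho-vanadate (100% Pgp inhibition). Mean ± S.D. of three independent experiments in triplicate.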

[6] = target: T1, ATP-dependent translocase ABCB1; test: as §1; type: cell-based, NIH3T3; details: nih3t3, 0.5 h, 10 µM

T1 sequence (P08183 whole entry): as above

Row | SMILES | Ki [1] | inhibition at 0.5 h, 10 µM [2] | viability at 10 µM [3] | viability at 10 µM [4] | inhibition at 0.5 h, 10 µM [5] | inhibition (INH) [6]
1 | CC(=O)OC[C@]12[C@@H](OC(=O)c3ccoc3)C[C@@H]3[C@@H](OC(=O)c4ccccc4)[C@]1(OC3(C)C)[C@@](C)(O)C[C@H](OC(=O)c1ccccc1)[C@@H]2OC(C)=O | 340 nM | 70% | 82.1% | 84.3% | > 90% | –
2 | CC(=O)OC[C@]12[C@@H](OC(=O)c3ccoc3)C[C@@H]3[C@@H](OC(=O)c4ccccc4)[C@]1(OC3(C)C)[C@@](C)(O)C[C@H](OC(C)=O)[C@@H]2OC(C)=O | 590 nM | 70% | 92.4% | 87.8% | > 90% | –
3 | CC(=O)OC[C@]12[C@@H](OC(=O)c3ccoc3)C[C@@H]3[C@@H](OC(=O)c4ccccc4)[C@]1(OC3(C)C)[C@@](C)(O)C[C@H](O)[C@@H]2OC(C)=O | – | – | – | – | – | Active
4 | CC(=O)OC[C@]12[C@@H](OC(=O)c3ccccc3)C[C@@H]3[C@@H](OC(=O)c4ccccc4)[C@]1(OC3(C)C)[C@@](C)(O)C[C@H](O)[C@@H]2OC(C)=O | 470 nM | 70% | 84.4% | 105% | > 90% | –
5 | CC(=O)OC[C@]12[C@@H](OC(=O)c3ccoc3)C[C@@H]3[C@@H](OC(C)=O)[C@]1(OC3(C)C)[C@@](C)(O)C[C@H](OC(C)=O)[C@@H]2OC(C)=O | – | – | – | – | – | Active
6 | CC(=O)OC[C@]12[C@@H](OC(=O)c3ccccc3)C[C@@H]3[C@@H](OC(=O)c4ccccc4)[C@]1(OC3(C)C)[C@@](C)(O)C[C@H](OC(C)=O)[C@@H]2OC(C)=O | 390 nM | 70% | 76.7% | 77.2% | > 90% | –
7 | CC(=O)OC[C@]12[C@@H](OC(=O)c3ccoc3)C[C@@H]3[C@@H](OC(=O)c4ccoc4)[C@]1(OC3(C)C)[C@@](C)(O)C[C@H](OC(C)=O)[C@@H]2OC(C)=O | 510 nM | 70% | 92% | 82.9% | > 90% | –
8 | CC(=O)O[C@H]1[C@@H](OC(=O)c2ccccc2)C[C@](C)(O)[C@]23OC(C)(C)[C@H](C[C@H](OC(=O)c4ccoc4)[C@]12C)[C@H]3OC(=O)c1ccccc1 | 380 nM | 70% | 108% | 98% | > 90% | –
9 | CC(=O)O[C@H]1[C@H](OC(=O)c2ccoc2)[C@@]2(C)[C@@H](OC(=O)c3ccccc3)C[C@@H]3C[C@]2(OC3(C)C)[C@@](C)(O)[C@H]1OC(C)=O | – | – | – | – | – | Active
10 | CC(=O)O[C@@H]1[C@H](OC(C)=O)[C@@H](C)[C@@]23C[C@@H](C[C@H](OC(=O)c4ccccc4)[C@]2(C)[C@H]1OC(=O)c1ccoc1)C(C)(C)O3 | 640 nM | 70% | 91.8% | 92.4% | > 90% | –
11 | CC(=O)O[C@@H]1C[C@](C)(O)[C@@]23C[C@@H](C[C@H](OC(=O)c4ccccc4)[C@]2(C)[C@H]1OC(=O)c1ccoc1)C(C)(C)O3 | – | – | – | – | – | Active
12 | CC(=O)O[C@@H]1C[C@](C)(O)[C@@]23C[C@@H](C[C@H](OC(=O)c4ccoc4)[C@]2(C)[C@H]1OC(=O)c1ccoc1)C(C)(C)O3 | – | – | – | – | – | Active
13 | CC(=O)O[C@@H]1C[C@](C)(O)[C@@]23C[C@@H](C[C@H](OC(=O)/C=C/c4ccccc4)[C@]2(C)[C@H]1OC(=O)c1ccoc1)C(C)(C)O3 | 570 nM | 70% | 86% | 100% | > 90% | –
14 | CC(=O)O[C@@H]1C[C@@H](C)[C@@]23C[C@@H](C[C@H](OC(=O)c4ccccc4)[C@]2(C)[C@H]1OC(=O)c1ccoc1)C(C)(C)O3 | – | – | – | – | – | Active
15 | CC1(C)O[C@]23C[C@H]1C[C@H](OC(=O)c1ccccc1)[C@]2(C)[C@@H](OC(=O)c1ccoc1)CC[C@]3(C)O | – | – | – | – | – | Active
16 | CC(=O)OC[C@]12[C@@H](OC(=O)c3ccccc3)C[C@@H]3[C@@H](OC(C)=O)[C@]1(OC3(C)C)[C@@](C)(O)C[C@H](OC(C)=O)[C@@H]2OC(C)=O | – | – | – | – | – | Active
17 | COc1ccc(CCN(C)CCCC(C#N)(c2ccc(OC)c(OC)c2)C(C)C)cc1OC (centres undefined) | – | – | – | 79.2% | – | –
